Test results from ChEMBL document CHEMBL1764953, “Discovery of orally active carboxylic acid derivatives of 2-phenyl-5-trifluoromethyloxazole-4-carboxamide as potent diacylglycerol acyltransferase-1 inhibitors for the potential treatment of obesity and diabetes” (J Med Chem, 2011).
Values after ≈ are worked out from the molar mass of the structure shown. Active and inactive are the calls of the source. No cut-off for these calls is given here.

Experiments:
Rattus norvegicus [1] = assay: Antidiabetic activity in diet-induced obese Sprague-Dawley rat assessed as decrease in glucose excursion at 3 mg/kg, po administered once daily for 3 weeks by OGTT; assay type: functional; parameters: scale not given: the % may be the effect or the level left
Outline: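 Male Sprague-Dawley DIO rats (n = 10/group), 550–650 g, reverse light/dark cycle, high fat diet from 7 weeks of age; dosed po once daily in Klucel suspension.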

Rattus norvegicus [2] = assay: Antiobesity activity in diet-induced obese rat assessed as decrease in food intake at 3 mg/kg, po administered once daily for 3 weeks; assay type: functional; parameters: scale not given: the % may be the effect or the level left
Outline: (§1)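 Male DIO rats, 19 weeks old, on high fat diet for 12 weeks, dosed po once daily with Klucel (hydroxypropyl cellulose) suspension for 22 days; 10 rats per group. Body weight followed throughout; daily food intake recorded on days 1–3, 8, 9, 15 and 16, values averaged per group.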

Rattus norvegicus [3] = assay: Antiobesity activity in diet-induced obese rat assessed as decrease in food intake at 1 mg/kg, po administered once daily for 3 weeks; assay type: functional; parameters: scale not given: the % may be the effect or the level left; outline: as §1
[4] = Cmax in diet-induced obese rat at 1 mg/kg, po administered once daily for 3 weeks; assay type: ADME, organism-based; parameters: dose 1 mg/kg, route oral; settings: in vivo
[5] = Cmax in diet-induced obese rat at 0.3 mg/kg, po administered once daily for 3 weeks; assay type: ADME, organism-based; parameters: dose 0.3 mg/kg, route oral; settings: in vivo
Rattus norvegicus [6] = assay: Antiobesity activity in diet-induced obese rat assessed as reduction in body weight gain at 0.3 mg/kg, po administered once daily for 3 weeks; assay type: functional; parameters: scale not given: the % may be the effect or the level left; outline: as §1
Rattus norvegicus [7] = assay: Antiobesity activity in diet-induced obese rat assessed as reduction in plasma triglyceride levels at 3 mg/kg, po qd after 4 hrs challenged with corn oil relative to vehicle treated control; assay type: functional; parameters: scale not given: the % may be the effect or the level left
Outline: (§2)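 Male DIO rats given 3 mg/kg po once daily for 1 week, with body weight gain followed. At study end, rats were fasted 4 h and challenged with corn oil 5 mL/kg; plasma triglycerides were measured 4 h later and compared with the vehicle group.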

Rattus norvegicus [8] = assay: Antiobesity activity in diet-induced obese rat assessed as reduction in body weight gain at 3 mg/kg, po qd; assay type: functional; parameters: scale not given: the % may be the effect or the level left; outline: as §2
[9] = Tmax in Hanover Wistar rat at 10 mg/kg, po; assay type: ADME, organism-based; parameters: dose 10 mg/kg, route oral; settings: in vivo
Outline: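 Oral gavage to rats (jugular/femoral vein-cannulated, femoral vein blood sampling) or beagle dogs, n = 3, as a 2 mg/mL suspension in 2% Klucel LF with 0.1% Tween 80 in water. Plasma extracted by acetonitrile protein precipitation and quantified by LC-MS/MS (linear 5.0–5000 ng/mL). Noncompartmental analysis; mean of 3.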

[10] = Cmax in Beagle dog at 10 mg/kg, po by LC-MS/MS; assay type: ADME, organism-based, Canis lupus familiaris; parameters: dose 10 mg/kg, route oral; settings: in vivo
Outline: (§3)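 Plasma extracted by acetonitrile precipitation and quantified by LC-MS/MS (5.0–5000 ng/mL); noncompartmental PK; bioavailability relative to 5 mg/kg iv; mean of n = 3.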

[11] = Cmax in Hanover Wistar rat at 10 mg/kg, po by LC-MS/MS; assay type: ADME, organism-based; parameters: dose 10 mg/kg, route oral; settings: in vivo
Outline: (§4)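 Hanover Wistar rats (n = 3) with jugular/femoral cannulae, oral gavage of a 2 mg/mL suspension in 2% Klucel LF with 0.1% Tween 80; femoral-vein sampling, EDTA plasma, acetonitrile precipitation, LC-MS/MS (5.0–5000 ng/mL), noncompartmental analysis; F relative to 5 mg/kg iv; mean of n = 3.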

[12] = Extrapolated AUC in Beagle dog at 10 mg/kg, po; assay type: ADME, organism-based, Canis lupus familiaris; parameters: dose 10 mg/kg, route oral; settings: in vivo; outline: as §3
[13] = Extrapolated AUC in Hanover Wistar rat at 10 mg/kg, po; assay type: ADME, organism-based; parameters: dose 10 mg/kg, route oral; settings: in vivo; outline: as §4
[14] = Half life in Hanover Wistar rat at 5 mg/kg, iv; assay type: ADME, organism-based; parameters: dose 5 mg/kg, route intravenous; settings: in vivo
Outline: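 Hanover Wistar rats (n = 3) cannulated in jugular and femoral veins, dosed iv 5 mg/kg via jugular vein as a solution in 2% DMA, 15% PEG400, 77% of 28% HPβCD in pH 7 PBS. Femoral-vein blood, EDTA plasma, acetonitrile precipitation, LC-MS/MS, noncompartmental analysis; mean of n = 3.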

Cytochrome P450 3A4 = Cytochrome P450 3A4 (Homo sapiens, UniProt P08684); assay: Inhibition of CYP3A4; assay type: ADME
Chain of Cytochrome P450 3A4 (P08684 whole entry): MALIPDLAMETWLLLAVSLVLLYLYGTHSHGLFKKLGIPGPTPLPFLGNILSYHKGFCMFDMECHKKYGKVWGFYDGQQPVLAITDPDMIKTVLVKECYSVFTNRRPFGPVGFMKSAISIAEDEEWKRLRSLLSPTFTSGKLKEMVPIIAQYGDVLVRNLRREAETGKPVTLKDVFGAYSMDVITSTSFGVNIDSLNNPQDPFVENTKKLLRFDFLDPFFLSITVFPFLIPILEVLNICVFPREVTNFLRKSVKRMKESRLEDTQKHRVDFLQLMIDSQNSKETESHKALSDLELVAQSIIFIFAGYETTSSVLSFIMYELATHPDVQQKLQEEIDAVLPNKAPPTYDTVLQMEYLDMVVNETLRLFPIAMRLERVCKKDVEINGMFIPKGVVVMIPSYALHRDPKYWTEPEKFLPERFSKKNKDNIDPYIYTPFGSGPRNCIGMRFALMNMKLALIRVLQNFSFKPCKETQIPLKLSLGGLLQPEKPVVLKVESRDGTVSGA

Cytochrome P450 2C19 = Cytochrome P450 2C19 (Homo sapiens, UniProt P33261); assay: Inhibition of CYP2C19; assay type: ADME
Chain of Cytochrome P450 2C19 (P33261 whole entry): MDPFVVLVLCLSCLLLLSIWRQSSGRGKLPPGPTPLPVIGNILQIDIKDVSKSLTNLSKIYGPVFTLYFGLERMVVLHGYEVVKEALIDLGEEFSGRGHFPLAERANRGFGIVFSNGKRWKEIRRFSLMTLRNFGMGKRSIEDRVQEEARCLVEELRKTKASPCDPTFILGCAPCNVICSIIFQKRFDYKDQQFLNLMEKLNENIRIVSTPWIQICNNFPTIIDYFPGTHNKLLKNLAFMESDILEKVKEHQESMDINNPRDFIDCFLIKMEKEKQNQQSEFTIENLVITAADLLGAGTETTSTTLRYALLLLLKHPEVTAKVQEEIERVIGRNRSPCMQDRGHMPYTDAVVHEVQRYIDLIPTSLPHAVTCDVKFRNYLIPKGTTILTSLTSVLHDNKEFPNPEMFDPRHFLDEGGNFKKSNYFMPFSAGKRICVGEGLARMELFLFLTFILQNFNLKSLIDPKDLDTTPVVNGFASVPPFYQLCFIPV

Cytochrome P450 2C9 = Cytochrome P450 2C9 (Homo sapiens, UniProt P11712); assay: Inhibition of CYP2C9; assay type: ADME
Chain of Cytochrome P450 2C9 (P11712 whole entry): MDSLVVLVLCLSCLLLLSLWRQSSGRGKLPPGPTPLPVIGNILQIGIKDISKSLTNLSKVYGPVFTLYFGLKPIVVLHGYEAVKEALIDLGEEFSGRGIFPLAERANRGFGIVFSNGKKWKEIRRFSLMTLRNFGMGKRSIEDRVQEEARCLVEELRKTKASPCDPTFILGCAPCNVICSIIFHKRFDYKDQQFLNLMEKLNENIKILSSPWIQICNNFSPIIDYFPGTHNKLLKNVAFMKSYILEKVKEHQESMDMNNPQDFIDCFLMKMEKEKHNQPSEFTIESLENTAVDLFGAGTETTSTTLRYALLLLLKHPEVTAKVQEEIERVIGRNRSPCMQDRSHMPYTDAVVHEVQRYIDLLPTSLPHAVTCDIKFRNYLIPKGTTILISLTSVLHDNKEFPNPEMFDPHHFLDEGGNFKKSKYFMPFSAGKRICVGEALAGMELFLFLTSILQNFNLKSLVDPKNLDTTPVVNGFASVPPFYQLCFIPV

[15] = Permeability across human Caco2 cells; assay type: ADME, cell-based; settings: Caco-2, read-out: permeability
[16] = Lipophilicity, log D of the compound; assay type: physicochemical; settings: octanol/water
[17] = Association constant pKa of the compound; assay type: physicochemical
hERG = hERG (Homo sapiens, UniProt Q12809); assay: Inhibition of human ERG-mediated current expressed in CHO cells by patch clamp method; assay type: cell-based; settings: CHO cells expressing human ERG
Chain of hERG (Q12809 whole entry): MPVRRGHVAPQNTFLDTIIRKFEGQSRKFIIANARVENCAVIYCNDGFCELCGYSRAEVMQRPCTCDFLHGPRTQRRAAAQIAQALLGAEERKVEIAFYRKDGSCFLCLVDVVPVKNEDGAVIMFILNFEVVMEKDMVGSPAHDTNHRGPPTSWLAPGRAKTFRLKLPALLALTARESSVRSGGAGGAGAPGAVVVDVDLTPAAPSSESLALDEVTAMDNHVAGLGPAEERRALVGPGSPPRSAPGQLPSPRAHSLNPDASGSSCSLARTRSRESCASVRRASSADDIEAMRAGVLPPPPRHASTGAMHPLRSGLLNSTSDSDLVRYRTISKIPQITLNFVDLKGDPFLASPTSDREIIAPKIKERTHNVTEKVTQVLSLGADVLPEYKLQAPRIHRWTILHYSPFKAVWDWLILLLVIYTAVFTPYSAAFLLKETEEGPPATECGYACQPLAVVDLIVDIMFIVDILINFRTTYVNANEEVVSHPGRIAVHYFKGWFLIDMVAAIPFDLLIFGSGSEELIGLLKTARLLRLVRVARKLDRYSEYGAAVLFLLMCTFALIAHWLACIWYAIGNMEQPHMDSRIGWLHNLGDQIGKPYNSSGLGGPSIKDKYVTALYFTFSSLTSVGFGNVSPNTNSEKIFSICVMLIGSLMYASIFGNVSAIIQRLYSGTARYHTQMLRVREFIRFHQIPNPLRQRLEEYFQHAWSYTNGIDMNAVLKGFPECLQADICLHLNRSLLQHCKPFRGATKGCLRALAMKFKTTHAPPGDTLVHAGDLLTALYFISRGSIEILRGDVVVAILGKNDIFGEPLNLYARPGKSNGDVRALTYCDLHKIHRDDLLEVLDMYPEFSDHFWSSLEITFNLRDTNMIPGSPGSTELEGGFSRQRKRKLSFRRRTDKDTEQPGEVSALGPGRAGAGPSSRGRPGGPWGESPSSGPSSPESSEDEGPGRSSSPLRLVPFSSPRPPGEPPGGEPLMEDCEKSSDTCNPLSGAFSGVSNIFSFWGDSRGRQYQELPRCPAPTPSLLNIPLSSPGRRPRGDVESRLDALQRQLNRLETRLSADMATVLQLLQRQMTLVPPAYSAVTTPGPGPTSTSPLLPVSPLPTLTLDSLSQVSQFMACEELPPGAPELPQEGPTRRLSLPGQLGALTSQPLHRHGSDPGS
Outline: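 hERG-transfected CHO cells on automated whole-cell patch clamp at a holding potential of −80 mV; 1 s depolarizing pulse at 0.1 Hz; tail current measured at −40 mV. Sequence: 0.3% DMSO vehicle, three ascending log-interval concentrations up to 30 μM or the solubility limit, then 1 μM E-4031. At least 3 cells per compound; data normalized to vehicle and fitted with the Hill equation.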

[18] = target: T1, Diacylglycerol O-acyltransferase 1 (Homo sapiens, UniProt O75907); assay: Inhibition of human DGAT1 expressed in baculovirus infected insect cells after 1 hr using palmitoyl-1-14C-coenzyme A by phospholipid flashplate assay
T1 sequence (O75907 whole entry): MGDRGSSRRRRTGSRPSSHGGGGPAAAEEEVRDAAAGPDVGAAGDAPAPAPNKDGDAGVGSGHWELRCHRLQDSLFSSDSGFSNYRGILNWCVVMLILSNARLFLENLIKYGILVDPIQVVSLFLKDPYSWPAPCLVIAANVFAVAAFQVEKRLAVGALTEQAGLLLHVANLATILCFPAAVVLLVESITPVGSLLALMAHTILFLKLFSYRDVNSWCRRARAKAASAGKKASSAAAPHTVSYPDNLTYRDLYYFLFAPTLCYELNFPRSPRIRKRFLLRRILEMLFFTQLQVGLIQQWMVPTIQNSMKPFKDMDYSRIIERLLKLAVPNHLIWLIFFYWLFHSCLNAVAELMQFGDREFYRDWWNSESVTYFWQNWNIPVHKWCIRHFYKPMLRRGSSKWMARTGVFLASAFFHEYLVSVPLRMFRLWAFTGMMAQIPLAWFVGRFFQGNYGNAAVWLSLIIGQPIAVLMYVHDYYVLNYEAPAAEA

[19] = Solubility of the compound at mp 217 degC; assay type: physicochemical
Rattus norvegicus [20] = assay: Antidiabetic activity in diet-induced obese Sprague-Dawley rat assessed as effect on insulin level at 0.3 mg/kg, po administered once daily for 3 weeks measured after 30 mins by OGTT; assay type: functional, organism-based; parameters: dose 0.3 mg/kg
Outline: (§5)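 DIO rats (n = 10/group) on high fat diet, dosed po once daily in Klucel suspension for 3 weeks. On day 21 an oral glucose challenge of 2 g/kg was given, and plasma insulin was measured at the 30 min time point.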

Rattus norvegicus [21] = assay: Antidiabetic activity in diet-induced obese Sprague-Dawley rat assessed as effect on insulin level at 1 mg/kg, po administered once daily for 3 weeks measured after 30 mins by OGTT; assay type: functional, organism-based; parameters: dose 1 mg/kg; outline: as §5
Rattus norvegicus [22] = assay: Antidiabetic activity in diet-induced obese Sprague-Dawley rat assessed as effect on insulin level at 3 mg/kg, po administered once daily for 3 weeks measured after 30 mins by OGTT; assay type: functional, organism-based; parameters: dose 3 mg/kg; outline: as §5
[23] = target: T1, Diacylglycerol O-acyltransferase 1; assay: Inhibition of human DGAT1 expressed in CHO-K1 cells after 1 hr using 14C palmitic acid

Work on `O=C(Nc1ccc(C2CCN(C(=O)[C@H]3CC[C@H](C(=O)O)CC3)CC2)cc1)c1nc(-c2ccccc2)oc1C(F)(F)F` yielded an Activity (Rattus norvegicus [1]) of 15%, an Activity (Rattus norvegicus [2]) of 27% and an Activity (Rattus norvegicus [3]) of 19%. The Cmax [4] was 4.8 µM, the Cmax [5] was 2 µM and the Activity (Rattus norvegicus [6]) was 5%. It also gave an Activity (Rattus norvegicus [7]) of 85%, an Activity (Rattus norvegicus [8]) of 4% and a Tmax [9] of 12 h. The Cmax [10] was 4.7 µM, the Cmax [11] was 34.8 µM and the AUC [12] was 77.9 µM·h. The AUC [13] was 567 µM·h, the half-life [14] was 8.6 h and the IC50 (Cytochrome P450 3A4) was > 50 µM. For the same compound, the IC50 (Cytochrome P450 2C19) was > 50 µM, the IC50 (Cytochrome P450 2C9) was > 50 µM and the Papp [15] was 24.5 ×10⁻⁶ cm/s. For the same compound, the logD [16] was 2.34, the pKa [17] was 5.78 and the IC20 (hERG) was 30 µM. The IC50 [18] was 0.057 µM, the solubility [19] was 15.4 µg/mL (≈ 27 µM) and the Activity (Rattus norvegicus [20]) was “inactive”. The Activity (Rattus norvegicus [21]) was “inactive”, the Activity (Rattus norvegicus [22]) was “inactive” and the EC50 [23] was 0.493 µM.
